Laboratory results: ChEMBL document CHEMBL4689842, “EUbOPEN Chemogenomics Library wave 1” (2021)
Several values for one entry are separate records, joined by “and”; a condition that tells them apart may be missing. Identical values can stand only once.

Tested on: HEK-293T
Experiment: Multiplex assay against HEK293T;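 on Population Tubulin-Different-Phenotype (%): share of the cells with healthy nuclei that show this phenotype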
Type: toxicity, cell-based
Conditions: human
Method in brief: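 Cells were classed with CellPathfinder machine-learning gating, first as Hoechst high-intensity objects or normal cells, then (normal cells) as healthy, pyknosed or fragmented nuclei, and finally (pyknosed cells) as mitotic or apoptotic. Staining of live cells at seeding used Hoechst33342, BioTracker Green Microtubule Cytoskeleton Dye, MitoTracker Red and Annexin V Alexa Fluor 680, with imaging on a CQ1 microscope at 37°C and 5% CO2 after compound addition. Tubulin, mitochondrial-mass and membrane-permeability phenotypes are per cents of healthy-nucleus cells.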

[1] = 12 h, 1 µM, compound concentration 1 uM, replicate 1
[2] = 12 h, 1 µM, compound concentration 1 uM, replicate 2
[3] = 12 h, 10 µM, compound concentration 10 uM, replicate 1
[4] = 12 h, 10 µM, compound concentration 10 uM, replicate 2
[5] = 24 h, 1 µM, compound concentration 1 uM, replicate 1
[6] = 24 h, 1 µM, compound concentration 1 uM, replicate 2
[7] = 24 h, 10 µM, compound concentration 10 uM, replicate 1
[8] = 24 h, 10 µM, compound concentration 10 uM, replicate 2
[9] = 48 h, 1 µM, compound concentration 1 uM, replicate 1
[10] = 48 h, 1 µM, compound concentration 1 uM, replicate 2
[11] = 48 h, 10 µM, compound concentration 10 uM, replicate 1
[12] = 48 h, 10 µM, compound concentration 10 uM, replicate 2

O=C(NCCCC1CCCCC1)c1ccc(CNC(=O)c2cnn(-c3ccccc3)c2C(F)(F)F)cc1 [SR-321]
Population Apoptotic (%) [1]: 40% and 29% and 42%
Population Fragmented Nuclei (%) [1]: 15% [middle of 4 runs]
Population Healthy Nuclei (%) [1]: 31% and 37% and 67%
Population Hoechst High Intensity Objects (%) [1]: 14% [middle of 4 runs]
Population Membrane Permeable-Phenotype (%) [1]: 2% and 0% and 3%
Population Mitotic Cells (%) [1]: 59% and 70% and 57%
Population Normal (%) [1]: 85% and 83% and 90% and 88%
Total Cell Count [1]: 312 [middle of 4 runs]
Population Apoptotic (%) [2]: 10% [middle of 4 runs]
Population Fragmented Nuclei (%) [2]: 6% [middle of 4 runs]
Population Healthy Nuclei (%) [2]: 42% [middle of 4 runs]
Population Hoechst High Intensity Objects (%) [2]: 3% and 2% and 5%
Population Membrane Permeable-Phenotype (%) [2]: 10% and 8% and 1%
Population Mitochondria Different-Phenotype (%) [2]: 10% and 19% and 7%
Population Mitotic Cells (%) [2]: 85% and 90% and 89% and 92%
Population Normal (%) [2]: 96% and 97% and 94%
Population Apoptotic (%) [3]: 50% [middle of 4 runs]
Population Fragmented Nuclei (%) [3]: 16% [middle of 4 runs]
Population Hoechst High Intensity Objects (%) [3]: 17% [middle of 4 runs]
Population Membrane Permeable-Phenotype (%) [3]: 6% and 2% and 4%
Population Mitotic Cells (%) [3]: 60% [middle of 4 runs]
Population Normal (%) [3]: 86% and 81% and 82% and 89%
Total Cell Count [3]: 302 [middle of 4 runs]
Population Healthy Nuclei (%) [4]: 38% [middle of 4 runs]
Population Hoechst High Intensity Objects (%) [4]: 4% and 2% and 3%
Population Membrane Permeable-Phenotype (%) [4]: 5% and 3% and 0%
Population Mitotic Cells (%) [4]: 86% [middle of 4 runs]
Population Normal (%) [4]: 95% and 97% and 96%
Population Tubulin-Different-Phenotype (%) [4]: 32% [middle of 4 runs]
Population Fragmented Nuclei (%) [5]: 13% [middle of 4 runs]
Population Healthy Nuclei (%) [5]: 42% and 36% and 81%
Population Hoechst High Intensity Objects (%) [5]: 15% [middle of 4 runs]
Population Membrane Permeable-Phenotype (%) [5]: 2% [middle of 4 runs]
Population Mitotic Cells (%) [5]: 59% and 54% and 58% and 86%
Population Normal (%) [5]: 87% and 83% and 84% and 93%
Total Cell Count [5]: 361 [middle of 4 runs]
Population Healthy Nuclei (%) [6]: 65% [middle of 4 runs]
Population Hoechst High Intensity Objects (%) [6]: 2% and 3%
Population Membrane Permeable-Phenotype (%) [6]: 11% [middle of 4 runs]
Population Mitotic Cells (%) [6]: 82% and 89% and 94%
Population Normal (%) [6]: 97% and 96%
Population Tubulin-Different-Phenotype (%) [6]: 20% [middle of 4 runs]
Population Apoptotic (%) [7]: 57% [middle of 4 runs]
Population Fragmented Nuclei (%) [7]: 16% and 19% and 18%
Population Membrane Permeable-Phenotype (%) [7]: 0% and 4% and 6%
Population Mitotic Cells (%) [7]: 53% [middle of 4 runs]
Population Normal (%) [7]: 81% and 80% and 85% and 93%
Population Tubulin-Different-Phenotype (%) [7]: 59% and 53% and 26%
Population Healthy Nuclei (%) [8]: 55% [middle of 4 runs]
Population Hoechst High Intensity Objects (%) [8]: 3% and 4%
Population Mitotic Cells (%) [8]: 73% and 81% and 95%
Population Normal (%) [8]: 96% and 95%
Population Tubulin-Different-Phenotype (%) [8]: 44% [middle of 4 runs]
Population Apoptotic (%) [9]: 41% and 50% and 34%
Population Fragmented Nuclei (%) [9]: 14% and 21% and 17%
Population Healthy Nuclei (%) [9]: 34% and 40%
Population Hoechst High Intensity Objects (%) [9]: 14% and 20%
Population Membrane Permeable-Phenotype (%) [9]: 4% and 2%
Population Mitochondria Different-Phenotype (%) [9]: 31% and 29%
Population Mitotic Cells (%) [9]: 58% and 49% and 65%
Population Normal (%) [9]: 85% and 79%
Population Pyknosed Nuclei (%) [9]: 50% and 38% and 42%
Population Tubulin-Different-Phenotype (%) [9]: 27% and 29%
Total Cell Count [9]: 401 and 332 and 411
Population Apoptotic (%) [10]: 9% and 8% and 13%
Population Fragmented Nuclei (%) [10]: 6% and 5%
Population Healthy Nuclei (%) [10]: 79% and 76% and 82%
Population Hoechst High Intensity Objects (%) [10]: 3% and 5%
Population Membrane Permeable-Phenotype (%) [10]: 8% and 6%
Population Mitochondria Different-Phenotype (%) [10]: 3% and 7% and 6%
Population Mitotic Cells (%) [10]: 90% and 91% and 86%
Population Normal (%) [10]: 96% and 94%
Population Pyknosed Nuclei (%) [10]: 13% and 17% and 11%
Population Tubulin-Different-Phenotype (%) [10]: 18% and 22% and 15%
Total Cell Count [10]: 377 and 459 and 394
Population Apoptotic (%) [11]: 48% and 63% and 54%
Population Fragmented Nuclei (%) [11]: 23% and 25%
Population Healthy Nuclei (%) [11]: 28% and 27% and 18%
Population Hoechst High Intensity Objects (%) [11]: 19% and 20% and 16%
Population Membrane Permeable-Phenotype (%) [11]: 0% and 1%
Population Mitochondria Different-Phenotype (%) [11]: 73% and 83%
Population Mitotic Cells (%) [11]: 51% and 36% and 45%
Population Normal (%) [11]: 80% and 79% and 83%
Population Pyknosed Nuclei (%) [11]: 47% and 48% and 56%
Population Tubulin-Different-Phenotype (%) [11]: 32% and 59%
Total Cell Count [11]: 274 and 281 and 324
Population Apoptotic (%) [12]: 30% and 26% and 20%
Population Fragmented Nuclei (%) [12]: 6% and 5% and 8%
Population Healthy Nuclei (%) [12]: 78% and 75% and 74%
Population Hoechst High Intensity Objects (%) [12]: 3% and 2%
Population Membrane Permeable-Phenotype (%) [12]: 5% and 2%
Population Mitochondria Different-Phenotype (%) [12]: 27% and 41% and 31%
Population Mitotic Cells (%) [12]: 69% and 73% and 79%
Population Normal (%) [12]: 96% and 97%
Population Pyknosed Nuclei (%) [12]: 15% and 19% and 17%
Population Tubulin-Different-Phenotype (%) [12]: 50% and 52% and 49%
Total Cell Count [12]: 396 and 327 and 349
